# In ChEMBL document CHEMBL1255425, “Mutant APH(2'')-IIa enzymes with increased activity against amikacin and isepamicin” (2010):
# How the values were obtained:
# Escherichia coli [1] = assay: Antibacterial activity against Escherichia coli JM83 harboring empty pHF022 vector by broth microdilution method; type: functional
# Method in brief: (§1)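 MICs by CLSI broth microdilution in Mueller-Hinton II broth; inoculum 5 × 10^5 CFU/ml; plates read after 20 h at 35°C. Host E. coli JM83 carrying pHF022 (empty or with cloned wild-type or mutant aph(2″)-IIa gene between NdeI and HindIII). Values are averages of at least three independent experiments.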
# [2] = Ratio of Kcat to Km for Aminoglycoside […] 2a R92H/D268N mutant using ATP/GTP as second substrate by spectrophotometric assay
# Method in brief: (§2)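 Enzymes were expressed in E. coli BL21(DE3) and affinity-purified: gentamicin column for wild type and N196D/D268N, kanamycin column for R92H/D268N. Activity was read by continuous PK/LDH-coupled NADH assay in 100 mM HEPES pH 7.5, 10 mM MgCl2, 20 mM KCl, 2 mM PEP, 140 μM NADH, with 5 to 10 nM enzyme. ATP/GTP was varied with kanamycin A fixed at 10 μM. Values came from nonlinear Michaelis-Menten fits.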
# [3] = Ratio of Kcat to Km for Aminoglycoside […] 2a N196D/D268N mutant using ATP/GTP as second substrate by spectrophotometric assay; method in brief: as §2
# Escherichia coli [4] = assay: Antibacterial activity against Escherichia coli JM83 harboring pHF022 containing aminoglycoside 2''-2a phosphotransferase R92H mutant by broth microdilution method; type: functional; method in brief: as §1
# Escherichia coli [5] = assay: Antibacterial activity against Escherichia coli JM83 harboring pHF022 containing aminoglycoside 2''-2a phosphotransferase R92H/D268N mutant by broth microdilution method; type: functional; method in brief: as §1
# [6] = Activity of Aminoglycoside […] 2a using ATP/GTP as second substrate by spectrophotometric assay; method in brief: as §2
# [7] = Activity of Aminoglycoside […] 2a R92H/D268N mutant using ATP/GTP as second substrate by spectrophotometric assay; method in brief: as §2
# Escherichia coli [8] = assay: Antibacterial activity against Escherichia coli JM83 producing aminoglycoside 2''-2a phosphotransferase by broth microdilution method; type: functional; method in brief: as §1
# Escherichia coli [9] = assay: Antibacterial activity against Escherichia coli JM83 harboring pHF022 containing aminoglycoside 2''-2a phosphotransferase N196D/D268N mutant by broth microdilution method; type: functional; method in brief: as §1
# [10] = Activity of Aminoglycoside […] 2a N196D/D268N mutant using ATP/GTP as second substrate by spectrophotometric assay; method in brief: as §2
# [11] = Ratio of Kcat to Km for Aminoglycoside […] 2a using ATP/GTP as second substrate by spectrophotometric assay; method in brief: as §2
# Escherichia coli [12] = assay: Antibacterial activity against Escherichia coli JM83 harboring pHF022 containing aminoglycoside 2''-2a D268N mutant by broth microdilution method; type: functional; method in brief: as §1
# Escherichia coli [13] = assay: Antibacterial activity against Escherichia coli JM83 harboring pHF022 containing aminoglycoside 2''-2a N196D mutant by broth microdilution method; type: functional; method in brief: as §1
Molecule,MIC (Escherichia coli [1]),kcat/Km [2],kcat/Km [3],MIC (Escherichia coli [4]),MIC (Escherichia coli [5]),Km [6],kcat [6],Km [7],kcat [7],MIC (Escherichia coli [8]),MIC (Escherichia coli [9]),Km [10],kcat [10],kcat/Km [11],MIC (Escherichia coli [12]),MIC (Escherichia coli [13])
NC[C@@H]1CC[C@@H](N)[C@@H](O[C@H]2[C@H](O)[C@@H](O[C@H]3O[C@H](CO)[C@@H](O)[C@H](N)[C@H]3O)[C@H](N)C[C@@H]2N)O1 [DIBEKACIN],0.5 µg/mL,2.3 ×10⁷ /M/s,> 1.7 ×10⁷ /M/s,64 µg/mL,64 µg/mL,1.2 µM,17.1 s⁻¹,1.2 µM,27.5 s⁻¹,64 µg/mL,64 µg/mL,< 1 µM,16.9 s⁻¹,1.4 ×10⁷ /M/s,32 µg/mL,64 µg/mL
NC[C@@H]1O[C@@H](O[C@H]2[C@H](O)[C@@H](O[C@H]3O[C@H](CO)[C@@H](O)[C@H](N)[C@H]3O)[C@H](N)C[C@@H]2N)[C@@H](O)[C@H](O)[C@H]1O [KANAMYCIN A],2 µg/mL,> 2 ×10⁷ /M/s,> 1.4 ×10⁷ /M/s,256 µg/mL,256 µg/mL,2.1 µM,45.1 s⁻¹,< 1 µM,20.5 s⁻¹,256 µg/mL,256 µg/mL,< 1 µM,13.8 s⁻¹,2.2 ×10⁷ /M/s,256 µg/mL,256 µg/mL
GENTAMICIN,0.25 µg/mL,–,–,16 µg/mL,16 µg/mL,–,–,–,–,16 µg/mL,16 µg/mL,–,–,–,16 µg/mL,16 µg/mL
CN[C@@H]1[C@@H](O)[C@@H](O[C@@H]2[C@@H](O)[C@H](O[C@H]3O[C@H](CN)[C@@H](O)[C@H](O)[C@H]3O)[C@@H](N)C[C@H]2NC(=O)[C@@H](O)CN)OC[C@]1(C)O [ISEPAMICIN],2 µg/mL,2.3 ×10⁶ /M/s,2 ×10⁶ /M/s,4 µg/mL,16 µg/mL,13.5 µM,5.7 s⁻¹,1.2 µM,2.8 s⁻¹,2 µg/mL,16 µg/mL,2 µM,4.1 s⁻¹,4.4 ×10⁵ /M/s,2 µg/mL,2 µg/mL
"CN[C@@H]1[C@@H](O)[C@@H](O[C@@H]2[C@@H](O)[C@H](O[C@H]3O[C@H](C(C)O)[C@@H](O)[C@H](O)[C@H]3N)[C@@H](N)C[C@H]2N)OC[C@]1(C)O (single isomer, unassigned) [GENETICIN]",2 µg/mL,–,–,512 µg/mL,512 µg/mL,–,–,–,–,512 µg/mL,512 µg/mL,–,–,–,512 µg/mL,512 µg/mL
Nc1ncnc2c1ncn2[C@@H]1O[C@H](COP(=O)(O)OP(=O)(O)OP(=O)(O)O)[C@@H](O)[C@H]1O,–,7.2 ×10⁵ /M/s,2.2 ×10⁶ /M/s,–,–,16.3 µM,43.3 s⁻¹,29.5 µM,21.4 s⁻¹,–,–,5.6 µM,12.1 s⁻¹,2.7 ×10⁶ /M/s,–,–
CN[C@@H]1[C@@H](O)[C@@H](O[C@@H]2[C@@H](O)[C@H](O[C@H]3OC(CN)=CC[C@H]3N)[C@@H](N)C[C@H]2N)OC[C@]1(C)O [SISOMICIN],0.25 µg/mL,–,–,8 µg/mL,8 µg/mL,–,–,–,–,8 µg/mL,4 µg/mL,–,–,–,4 µg/mL,8 µg/mL
NCC[C@H](O)C(=O)N[C@@H]1C[C@H](N)[C@@H](O[C@H]2O[C@H](CN)[C@@H](O)[C@H](O)[C@H]2O)[C@H](O)[C@H]1O[C@H]1O[C@H](CO)[C@@H](O)[C@H](N)[C@H]1O [AMIKACIN],2 µg/mL,9.4 ×10⁵ /M/s,1 ×10⁶ /M/s,2 µg/mL,16 µg/mL,62.9 µM,8.3 s⁻¹,23.7 µM,22.3 s⁻¹,2 µg/mL,16 µg/mL,13.5 µM,13.8 s⁻¹,1.3 ×10⁵ /M/s,2 µg/mL,2 µg/mL
NC[C@H]1O[C@H](O[C@H]2[C@H](O)[C@@H](O[C@H]3O[C@H](CO)[C@@H](O)[C@H](N)[C@H]3O)[C@H](N)C[C@@H]2N)[C@H](N)C[C@@H]1O [TOBRAMYCIN],1 µg/mL,> 2.7 ×10⁷ /M/s,> 1.7 ×10⁷ /M/s,64 µg/mL,64 µg/mL,1.5 µM,26.1 s⁻¹,< 1 µM,26.7 s⁻¹,64 µg/mL,64 µg/mL,< 1 µM,16.6 s⁻¹,1.7 ×10⁷ /M/s,32 µg/mL,64 µg/mL
"Nc1nc(=O)c2ncn([C@@H]3O[C@H](COP(=O)(O)OP(=O)(O)OP(=O)(O)O)[C@@H](O)C3O)c2[nH]1 (single isomer, unassigned)",–,3.2 ×10⁵ /M/s,6.5 ×10⁵ /M/s,–,–,70 µM,9.4 s⁻¹,28.2 µM,8.9 s⁻¹,–,–,16.2 µM,10.6 s⁻¹,1.3 ×10⁵ /M/s,–,–
NC[C@H]1O[C@H](O[C@H]2[C@H](O)[C@@H](O[C@H]3O[C@H](CO)[C@@H](O)[C@H](N)[C@H]3O)[C@H](N)C[C@@H]2N)[C@H](N)[C@@H](O)[C@@H]1O [BEKANAMYCIN],1 µg/mL,–,–,64 µg/mL,64 µg/mL,–,–,–,–,64 µg/mL,64 µg/mL,–,–,–,64 µg/mL,64 µg/mL
CCN[C@@H]1C[C@H](N)[C@@H](O[C@H]2OC(CN)=CC[C@H]2N)[C@H](O)[C@H]1O[C@H]1OC[C@](C)(O)[C@H](NC)[C@H]1O [NETILMICIN],0.25 µg/mL,–,–,16 µg/mL,8 µg/mL,–,–,–,–,8 µg/mL,8 µg/mL,–,–,–,4 µg/mL,8 µg/mL
